Bioassay records deposited in PubChem BioAssay by Johns Hopkins Ion Channel Center.
KCNQ1 inh: inhibitors of human KCNQ1 potassium channel; P51787; CHO-K1 KCNQ1, FluxOR thallium flux fluorescence; active compounds read high; B-score at 10 µM; 310,000 compounds, 1.3% hits; AID 2642;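 active = compounds whose thallium flux B-score, printed positive for inhibition, exceeds three library SD while starting fluorescence stays within three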;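 note: channel opened by potassium depolarization with thallium stimulus after 20 min compound exposure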
KCNK3 block: human KCNK3 channel inhibition, primary screen; O14649; CHO-KCNK3 thallium flux, FluxOR fluorescence; active compounds read low; B-score at 10 µM; 340,000 compounds, 0.84% hits;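 active = B-score under library mean minus 4 SD, starting fluorescence ratio at most library mean plus 5 SD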;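 note: more negative B-score means stronger inhibition of thallium flux through KCNK3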
hERG rescue: hERG (human) protection from proarrhythmic block. 310,000 compounds, 0.51% hits. CHO-hERG, FluxOR thallium flux, dofetilide IC70 present. Q12809. activation (rescue from dofetilide block), less the hit threshold, % at 10 µM;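 active = activation above the mean of controls blocked by dofetilide plus 5 SD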;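 note: thallium influx through hERG after potassium depolarization seen as dye fluorescence rise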
KCNQ1 pot: potentiators or activators of human KCNQ1 potassium channel; CHO-K1 KCNQ1, thallium flux FluxOR fluorescence; active compounds read high; B-score at 10 µM; 310,000 compounds, 0.35% hits; AID 2648;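 active = fluorescence ratio B-score, a plate-corrected score, at least three library SD, with initial intensity B-score within 5 SD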
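System: CHO-K1 cells stably expressing KCNQ1 / Medium: assay buffer for compound exposure, DMSO matched across wells / Reagent: thallium- and potassium-containing depolarizing buffer / Compound: one concentration, matched DMSO / Incubation: 20 min compound pretreatment at room temperature / Measured by: kinetic FluxOR fluorescence, 10 s baseline plus 110 s post-stimulus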
KCNK9 block: human KCNK9 channel inhibition; HEK293 KCNK9, FluxOR thallium flux fluorescence; active compounds read low; B-score at 10 µM; Q9NPC2; 310,000 compounds, 1.2% hits;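 active = ratio B-score over 3 SD below the library mean, with starting fluorescence within 5 SD of its mean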;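 note: negative B-score means less thallium flux so channel inhibition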
Target sequence (Q9NPC2 whole entry, looked up): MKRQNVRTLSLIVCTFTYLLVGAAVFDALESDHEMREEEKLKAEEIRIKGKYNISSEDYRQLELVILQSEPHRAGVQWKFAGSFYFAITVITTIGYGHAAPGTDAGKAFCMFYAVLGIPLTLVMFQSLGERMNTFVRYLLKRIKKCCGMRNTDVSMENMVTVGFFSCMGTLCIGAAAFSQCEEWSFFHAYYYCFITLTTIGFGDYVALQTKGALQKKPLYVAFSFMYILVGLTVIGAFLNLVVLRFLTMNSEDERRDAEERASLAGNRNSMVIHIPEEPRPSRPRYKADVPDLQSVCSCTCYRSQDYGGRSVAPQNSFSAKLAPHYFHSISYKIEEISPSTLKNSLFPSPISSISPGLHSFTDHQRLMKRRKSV
KCNK9 inh conf: human KCNK9 inhibitor confirmation. shares compounds with KCNK9 block. HEK293 KCNK9 cells, FluxOR thallium flux fluorescence. inhibition, % at 10 µM. 4,900 compounds, 43% hits. AID 492992;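 active = thallium signal inhibited by more than 5 SD of the compound-free buffer control wells, on both duplicate plates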
Kir21 sel: selectivity of KCNK9 modulators against mouse Kir2.1. shares compounds with KCNK9 block. Kir2.1 cells, FluxOR thallium flux fluorescence. inhibition, % at 10 µM. 4,900 compounds, 4% hits;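 active = thallium signal drop more than 5 SD beyond the mean of the no-compound control wells, seen in both duplicate plates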;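 note: signal is fluorescence rise after thallium addition divided by baseline fluorescence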
KCNK9 uninduced: second check of KCNK9 modulator effects in non-induced HEK293 cells; shares compounds with KCNK9 block; 4,900 compounds, 40% hits; inhibition, % at 10 µM; AID 492997; FluxOR thallium flux;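 active = thallium signal drop beyond 5 SD of the untreated control mean, on both duplicate plates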
KCNK3 confirm: human KCNK3 channel inhibition, confirmation assay; shares compounds with KCNK3 block; CHO-KCNK3 thallium flux, FluxOR fluorescence; 0% buffer, 100% carvedilol maximal block; ratio percent of control, % at 10 µM; 2,400 compounds, 99% hits;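 active = ratio percent of control, averaged over triplicates, above buffer control mean plus 5 SD, cut at about 64% in these data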;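 note: ratio is the fluorescence rise from min to max over baseline after thallium stimulus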
KCNK3 uninduced: KCNK3 inhibitor counter-screen hit in non-induced cells; non-induced KCNK3 parental cells, FluxOR thallium flux; active compounds read low; AID 651747; 2,400 compounds, 40% hits; thallium flux ratio (lower = more inhibition) at 10 µM; shares compounds with KCNK3 block;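 active = thallium flux ratio, averaged over three wells, more than 5 SD below the buffer control mean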;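 note: host cells are CHO cells without KCNK3 induction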
A number is an active result; 0 = inactive; - = no result given. An excerpt weighted towards active compounds, which were near 3.1% of everything screened.

SMILES	KCNQ1 inh	KCNK3 block	hERG rescue	KCNQ1 pot	KCNK9 block	KCNK9 inh conf	Kir21 sel	KCNK9 uninduced	KCNK3 confirm	KCNK3 uninduced
Cc1cccc(/C=C2/C(=O)/C(=C/c3ccccc3C)C3CCC2N3C)c1 (stereo not drawn)	0	0	0	0	0	0	0	0	-	-
CCc1ccc(OCC(=O)NNC(=O)c2cc(S(=O)(=O)N(C)C)ccc2N2CCCC2)cc1	0	0	0	0	0	0	0	0	-	-
COc1ccc(NC(=O)COc2cc(O)c3c(c2)OC(C)(C)CC3=O)cc1	0	0	0	0	0	-	-	-	-	-
Cc1ccc(C)c(N2CCN(S(=O)(=O)c3ccc4c(c3)CC(C)N4C(=O)C3CC3)CC2)c1 (stereo not drawn)	0	-9.27	0	0	0	0	0	0	75.3	0
CC(C)N(C(=S)Nc1cccc(C(F)(F)F)c1)C(C)c1ccccn1 (stereo not drawn)	12	-10.7	0	0	-17	77.0%	0	44.5%	133.0	0.119
CC(C)Oc1cccc(C(=O)C2CCCN(C(=O)c3ccnn3C)C2)c1 (stereo not drawn)	0	-10.5	0	0	0	0	0	0	97.7	0
CCn1c(SCc2ccc(OC)c(F)c2)nc2ccccc2c1=O	0	-11.6	0	0	-20	78.5%	0	45.5%	106.7	0
C#CCOc1nc(Nc2cccc([N+](=O)[O-])c2)nc(OCC#C)n1	0	-11	0	0	-18	51%	0	0	107	0
O=C(Oc1ccc(C(=S)N2CCOCC2)cc1Cl)c1ccccc1F	0	0	0	0	0	-	-	-	-	-
CCn1c2ccccc2c2cc(NC(C)=O)ccc21	0	0	0	0	0	-	-	-	-	-
OCCN1CCN(c2ncnc3scc(-c4ccc(F)cc4)c23)CC1	0	0	0	0	0	-	-	-	-	-
Cc1ccc(S(=O)(=O)N(C)C)cc1NC(=O)c1cc(C(C)(C)C)nn1Cc1ccccc1	0	-12.4	0	0	-16.1	39.5%	0	33.0%	128.0	0.136
C=CCOc1ccc(CN(C)CC(=O)Nc2ccccc2[N+](=O)[O-])cc1	0	-9.5	0	0	0	0	0	0	98.7	0.159
O=[N+]([O-])c1cc(Cl)cc(C2=NCCN2)c1	0	0	0	0	0	-	-	-	-	-
Cn1cc(S(=O)(=O)N2CCCC2)cc1C(=O)O	-	0	-	-	-	-	-	-	-	-
O=S(=O)(NC(=S)NC1CCCCC1)c1ccc(Br)cc1	0	0	0	0	0	-	-	-	-	-
Cc1cccc(C)c1NC(=O)c1ccc(-c2ccc(Cl)cc2Cl)o1	7	-9.01	0	0	-16	51.0%	0	37.5%	130.3	0.139
Cc1cc(C)nc(S/C=C/C(=O)c2ccc(F)cc2)n1	0	-	0	0	0	-	-	-	-	-
CCN(Cc1ccccc1)C(c1cccc(C#N)c1)c1nnnn1C(C)(C)C (stereo not drawn)	0	-9.2	0	0	-14	64%	0	43%	102	0
Cc1cccc(-c2nc(CSCC(=O)NCc3cccs3)c(C)o2)c1	0	0	0	0	0	0	0	0	-	-
COc1ccccc1C(c1nnnn1Cc1ccco1)N1CCN(c2cccc(C)c2C)CC1 (stereo not drawn)	0	-11.4	0	0	-14.3	43.0%	0	37.5%	130.3	0.137
C=C(C)COc1ccc(-c2ncnc(C(F)(F)F)c2-c2ccc(OC)cc2)c(O)c1	0	-9.2	0	0	0	0	0	0	109	0.15
Cc1cn(C2OC(COC(=O)c3ccccc3)C(OC(=O)c3ccccc3)C2OC(=O)c2ccccc2)c(=O)[nH]c1=O (stereo not drawn)	0	-11	0	0	-10.3	37.5%	0	34.5%	103.0	0.16
CCOCCCNC(=S)NCCNc1nc2ccc(C)cc2cc1C#N	0	0	0	0	-8.3	0	0	0	-	-
COc1ccc(COc2ccc3ccc(=O)oc3c2)cc1	0	-10.2	0	0	-11.8	46.5%	0	31.5%	115.3	0
SMILES	KCNQ1 inh	KCNK3 block	hERG rescue	KCNQ1 pot	KCNK9 block	KCNK9 inh conf	Kir21 sel	KCNK9 uninduced	KCNK3 confirm	KCNK3 uninduced
Cc1cccc(CC(=O)OCn2nnc3ccccc3c2=O)c1	0	0	0	0	0	0	0	0	-	-
CCOC(=O)C1CCN(CCCSc2ccccc2)CC1	0	0	0	0	0	-	-	-	-	-
NC(=O)CC(NC(=O)c1ccc(Br)cc1)c1ccc(N2CCN(c3ccccc3)CC2)c([N+](=O)[O-])c1 (stereo not drawn)	0	0	0	0	0	-	-	-	-	-
CCCCCCCCn1c2c(c(=N)c3ccccc31)CCC2	11	0	0	0	-16.1	51.0%	83.0%	0	139.7	0.139
CCOC(=O)CCSc1nc2c(c(C(F)(F)F)c1C#N)CCC2	0	0	0	0	0	0	0	0	-	-
O=C(Nc1cccc(F)c1)C1CCN(C(=O)c2ccc(Br)cc2)CC1	0	0	0	0	0	0	0	0	-	-
O=C(Nc1ncccc1O)c1ccc(Oc2ccccc2)cc1	0	0	0	0	0	-	-	-	-	-
CCOC(=O)c1ccc2c(c1)nc(COc1ccc3ccccc3c1)n2CC	0	-10.5	0	0	-13	59.0%	0	44.5%	124.7	0.132
Cc1cccc(OCC(=O)NC(C)C(=O)N/N=C/c2c(OCc3ccccc3)ccc3ccccc23)c1 (stereo not drawn)	0	-9.43	0	0	-15.8	65.5%	0	47.5%	105.3	0
Clc1ccc(CN(CC2CCCO2)C(c2cccs2)c2nnnn2C2CCCC2)cc1 (stereo not drawn)	6	-8.9	0	0	-17	60%	0	48%	110	0.15
CC(C)CN(Cc1cc(=O)oc2cc(-c3ccccc3)c(O)cc12)CC(C)C	11	0	0	0	-10.3	53.0%	0	27.0%	145.7	0.088
Cc1ccccc1N1CCN(C2CCCN(C(=O)c3csc(C(C)C)n3)C2)CC1 (stereo not drawn)	0	0	0	0	0	0	0	0	-	-
COCC(C)n1c(SCc2ccc(OC)c(F)c2)nc2ccccc2c1=O (stereo not drawn)	0	-11.2	0	0	-18	76.0%	0	49.5%	115.7	0
Cc1cccc(C(=O)N2CCCC(N3CCN(c4cccc(Cl)c4)CC3)C2)n1 (stereo not drawn)	0	0	0	0	0	0	0	0	-	-
COc1ccc(/C=N/Nc2cc(C)nc3ccc(OC)cc23)c(OC)c1	14	-13.6	0	0	-16.4	0	0	38.0%	151.0	0.109
